The record followed here is ChEMBL document CHEMBL1152641, “Effect of potential amine prodrugs of selective neuronal nitric oxide synthase inhibitors on blood-brain barrier penetration” (Bioorg Med Chem, 2009).

Series [1] in a line: Metabolic stability in rat liver microsomes assessed compound remaining after 40 mins by HPLC in presence of NADPH. Format: ADME, Microsome. As to conditions: read-out: Stability. Put shortly: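 Compound (10 μL of 300 μM stock) in PBS with NADPH regeneration solutions A/B was equilibrated at 37 °C. Rat liver microsomes were added and samples incubated for 0, 10, 20 or 40 min. Reactions were quenched with acetonitrile, chilled to 0 °C, centrifuged, dried and reconstituted in 2% formic acid. HPLC peak areas were normalized to t = 0; minaprine served as activity control.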
(In general: Microsomes from liver hold many membrane-bound enzymes, among them those of drug oxidation.)

Series [2] relates to Mus musculus. Put plainly: Plasma concentration in mouse at 10 umol/kg, ip. Format: ADME, organism-based. As to conditions: in vivo. Put shortly: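 Mice were given an i.p. injection of a 1 mM PBS solution (100 μL per 10 g) and sampled at 10 min. Heparinized blood was centrifuged and the plasma flash-frozen at −20 °C. Plasma plus internal standard was diluted in 2% acetic acid, cleaned by mixed-mode cation-exchange SPE, and quantified by positive-ESI LC-MS/MS (MRM) against triplicate standard curves; values as SEM.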

For series [3], the system named is Brain. Put plainly: Drug level in mouse brain at […], ip. Format: ADME, organism-based. As to conditions: in vivo, read-out: Drug uptake. Put shortly: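 Mice were dosed i.p. with compound diluted in PBS to 1 mM, at 100 μL per 10 g, and sampled 10 min later. Brains were PBS-perfused through the left ventricle, removed, flash-frozen, homogenized in 2% formic acid water/acetonitrile (2:1) with internal standard, then cleaned by cation-exchange SPE. Quantified by positive-ESI LC-MS/MS against triplicate standard curves; μg/g converted to μM assuming density 1 g/mL; SEM.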

A short description of series [4]: Ratio of drug level from brain to blood in mouse at 10 umol/kg, ip. Format: ADME, tissue-based.
The subject of series [5] is Brain. In words: Metabolic stability in mouse brain homogenate assessed degradation by HPLC in presence of NADPH. Format: ADME, tissue-based. Put shortly: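 Three fresh mouse brains were each homogenized in PBS (pH 7.4) with NADPH regeneration buffers A and B, then pooled. Compound was added from a 200 μM stock and incubated at 37 °C for 0, 10, 20 and 40 min. Samples were heat-stopped at 95 °C for 1 min. HPLC UV read-out was at 310 or 260 nm depending on the compound. Peak-area ratio to internal standard was normalized to t = 0.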

Series [6] deals with Plasma. In words: Metabolic stability in mouse plasma after 40 mins by HPLC in presence of NADPH.
For series [7], the system named is Plasma. Put plainly: Metabolic stability in mouse plasma assessed as half life in presence of NADPH. Format: ADME, cell-free. Put shortly: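 Fresh heparinized mouse plasma was supplemented with NADPH regenerating system (solutions A and B), and compound was added from a 200 μM stock. Incubation was at 37 °C, with samples taken at 0, 10, 20 and 40 min. Samples were quenched with acetonitrile plus internal standard, centrifuged, dried and run on HPLC. Compound/internal-standard ratio was normalized to the t = 0 ratio.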

For another series, the system named is Liver microsomes. In words: Metabolic stability in rat liver microsomes assessed degradation by HPLC in presence of NADPH. Format: ADME, Microsome. In outline: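 Rat liver microsomes were added to PBS containing NADPH regeneration buffers A and B and compound (from a 300 μM stock), pre-equilibrated at 37 °C. Incubation was at 37 °C for 0, 10, 20 and 40 min. Samples were quenched with acetonitrile, chilled, centrifuged, dried and reconstituted in 2% formic acid for HPLC. Peak area was normalized to t = 0. Minaprine was run in parallel as a P450 activity control.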

The test system of series [8] is Mus musculus. Put plainly: Toxicity in mouse at 3.7 mg/kg, ip. Format: organism-based. Set-up: dose 3.7 mg/kg, route intraperitoneal. The following applies: in vivo.

The structures appear in SMILES notation.

Regarding `Cc1cc(N)nc(C[C@@H]2CNC[C@@H]2OCCN(CCc2cccc(F)c2)C(=O)OCc2ccccc2)c1` (racemic), the remaining at 40 min in series [1] is > 60%. For the same compound, the concentration turned out to be 490 nM in the series on Mus musculus [2] and 9 nM with Brain [3]. Further, in series [4], the Kp (usually tissue or fluid exposure divided by exposure in the circulation) was 0.018.

As to `Cc1cc(N)nc(C[C@@H]2CNC[C@@H]2OCCN=[N+]=[N-])c1` (racemic), the Stability entry in the series on Brain [5] and in the series on Plasma [6] was “Stable” each time.

For `CC(OC(=O)N[C@@H](CCCNC(=N)N[N+](=O)[O-])CNc1ccccc1)OC(=O)C(C)(C)C` (single isomer, unassigned; diastereomer 2), the t1/2 with Plasma [7] worked out at 30 min. Besides, the Stability entry in the series with Brain [5] and with Liver microsomes was “Unstable” each time.

Take `CC(OC(=O)N[C@@H](CCCNC(=N)N[N+](=O)[O-])CNc1ccccc1)OC(=O)C(C)(C)C` (stereo partly specified): the Stability entry in the series on Plasma [6] is given as “Unstable”.

Regarding `Cc1cc(N)nc(C[C@@H]2CNC[C@@H]2OCCNCCc2cccc(F)c2)c1` (racemic), the Activity entry in the series with Mus musculus [8] is “Non-toxic”. Further, the figures for the concentration in the series on Mus musculus [2] and with Brain [3] were 1600 nM and 73 nM, respectively. Further, the concentration ratio (Kp) in [4] is 0.046.

For the compound `Cc1cc(N)nc(C[C@@H]2CNC[C@@H]2NCCNCCc2cccc(F)c2)c1`, the results for the concentration with Mus musculus [2] and in the series with Brain [3] were 1600 nM and 39 nM, respectively. In series [4], the Kp stood at 0.024.

Turning to `CC(OC(=O)N[C@@H](CCCNC(=N)N[N+](=O)[O-])CNc1ccccc1)OC(=O)C(C)(C)C` (single isomer, unassigned; diastereomer 1), the t1/2 in the series on Plasma [7] turned out to be 10 min.

For `CC(=O)N(CCO[C@H]1CNC[C@H]1Cc1cc(C)cc(N)n1)CCc1cccc(F)c1` (racemic), the remaining at 40 min in series [1] is > 80%. In addition, the concentration with Mus musculus [2] stood at 4600 nM; with Brain [3], 39 nM. In addition, in series [4], the Kp was 0.008.

As for `COC(=O)N(CCO[C@H]1CNC[C@H]1Cc1cc(C)cc(N)n1)CCc1cccc(F)c1` (racemic), the remaining at 40 min in [1] is > 80%. Besides, the concentration amounted to 1210 nM in the series on Mus musculus [2] and 18 nM with Brain [3]. Besides, in series [4], the Kp came to 0.015.
